Activity calls are given as the source filed them. The rule behind the calls is not given here.

Sequence of Protein phosphatase methylesterase 1 (Mus musculus) (Q8BVQ5 whole entry, looked up): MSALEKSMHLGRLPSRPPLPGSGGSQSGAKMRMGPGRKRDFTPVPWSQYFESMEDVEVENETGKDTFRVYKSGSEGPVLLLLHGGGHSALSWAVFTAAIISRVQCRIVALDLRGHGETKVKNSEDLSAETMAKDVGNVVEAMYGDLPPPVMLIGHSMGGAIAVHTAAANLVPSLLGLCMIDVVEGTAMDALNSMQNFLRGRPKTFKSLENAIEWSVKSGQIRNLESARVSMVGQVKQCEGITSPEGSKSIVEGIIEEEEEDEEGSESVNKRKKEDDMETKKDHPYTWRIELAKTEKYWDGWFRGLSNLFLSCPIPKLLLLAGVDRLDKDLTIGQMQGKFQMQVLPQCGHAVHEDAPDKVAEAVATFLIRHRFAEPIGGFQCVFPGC

In this assay the target is Protein phosphatase methylesterase 1 (Mus musculus) (UniProt Q8BVQ5). Kind of assay: PME-1 probe labeling blockade in lysate – cell lysate, mouse brain cytosol, FP-rhodamine, in-gel fluorescence, orthogonal assay for PME-1 inhibitor project, late-stage follow-up (AID 2369). The following applies: FP-rhodamine gel ABPP, band fluorescence, at 20 µM, hits give high values. Put shortly: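 Material: Native PME-1, mouse brain cytosol | Quantity: Cytosol, 2 mg/mL | Also added: Fluorophosphonate-rhodamine activity probe at 75 nM | Doses: Single compound dose of 20 µM | Timing: 30 min compound pre-incubation (25 °C), 45 min probe | Technique: Gel fluorescence scan | Measure: % inhibition from band density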
For the molecule `N#C/C(=C\c1cccn1S(=O)(=O)c1cccc([N+](=O)[O-])c1)S(=O)(=O)c1ccc(F)cc1`, the inhibition is 90%.

On to `N#C/C(=C\c1cccn1S(=O)(=O)c1cccc(C(=O)O)c1)S(=O)(=O)c1ccc(F)cc1`, for which the inhibition is 60% (inactive).

On to `N#C/C(=C\c1cccn1-c1ccc(OC(F)(F)F)cc1)S(=O)(=O)c1ccccc1`, for which the inhibition is 0% (inactive).

On to `Cc1ccc(-n2cccc2/C=C(\C#N)S(C)(=O)=O)c([N+](=O)[O-])c1`, for which the inhibition was 0% (inactive).

On to `COc1cccc(S(=O)(=O)n2cccc2/C=C(\C#N)S(=O)(=O)c2ccc(F)cc2)c1`, for which the inhibition is 60% (inactive).

Turning to `CS(=O)(=O)/C(C#N)=C/c1cccn1-c1ccc(C(F)(F)F)cc1`, the inhibition is 0% (inactive).

Regarding `N#C/C(=C\c1cccn1-c1cc(Cl)cc(Cl)c1)S(=O)(=O)c1ccccc1`, the inhibition was 0% (inactive).

As to `CS(=O)(=O)/C(C#N)=C\c1ccc(-n2cc(/C=C(/C#N)S(C)(=O)=O)c3ccccc32)cc1`, the inhibition was 0% (inactive).

For the molecule `Cc1cc(C)c(/C=C(\C#N)S(=O)(=O)c2ccccc2)[nH]1`, the inhibition is 0% (inactive).

As for `CS(=O)(=O)/C(C#N)=C\c1cnc(S(=O)(=O)c2ccccc2)s1`, the inhibition is 0% (inactive).

In the case of `N#C/C(=C\c1cccn1S(=O)(=O)c1cccc(Cl)c1)S(=O)(=O)c1ccc(F)cc1`, the inhibition is 80%.

As to `N#C/C(=C\c1cccn1S(=O)(=O)c1cccc(C#N)c1)S(=O)(=O)c1ccc(Br)cc1`, the inhibition is 70%.

On to `N#C/C(=C\c1cccn1S(=O)(=O)c1cccc(OC(F)(F)F)c1)S(=O)(=O)c1ccc(F)cc1`, for which the inhibition is 75%.

Consider `COc1ccc2[nH]c(/C=C(\C#N)S(C)(=O)=O)cc2c1`, for which the inhibition is 0% (inactive).

On to `CS(=O)(=O)/C(C#N)=C/c1cccn1-c1ccc(OC(F)(F)F)cc1`, for which the inhibition was 0% (inactive).

As for `N#C/C(=C\c1cccn1-c1ccc(Cl)cc1)S(=O)(=O)c1ccccc1`, the inhibition was 0% (inactive).

As to `COC(=O)c1[nH]c2ccccc2c1/C=C(\C#N)S(C)(=O)=O`, the inhibition is 0% (inactive).

As for `N#C/C(=C\c1cccn1S(=O)(=O)c1cccc(C#N)c1)S(=O)(=O)c1ccc(Cl)cc1`, the inhibition is 85%.

Consider `Cc1cc(C)n(-c2ccc(-n3cccc3/C=C(\C#N)S(C)(=O)=O)cc2)n1`, for which the inhibition was 0% (inactive).

With `CCSc1ncc(/C=C(/C#N)S(C)(=O)=O)n1C`, the inhibition was 0% (inactive).

Take `CS(=O)(=O)/C(C#N)=C/c1cn(Cc2cnc(Cl)s2)c2ccccc12`: the inhibition is 0% (inactive).

Turning to `Cc1ccc(-c2nc3sccn3c2/C=C(\C#N)S(C)(=O)=O)cc1`, the inhibition is 0% (inactive).

With `Cc1cc(C)n(-c2ccc(-n3cccc3/C=C(/C#N)S(=O)(=O)c3ccccc3)cc2)n1`, the inhibition was 0% (inactive).

The values above are taken from PubChem BioAssay AID2369 (The Scripps Research Institute Molecular Screening Center, 2010).
